Results: ChEMBL document CHEMBL3627606, “Development of Novel, CNS Penetrant Positive Allosteric Modulators for the Metabotropic Glutamate Receptor Subtype 1 (mGlu1), Based on an N-(3-Chloro-4-(1,3-dioxoisoindolin-2-yl)phenyl)-3-methylfuran-2-carboxamide Scaffold, That Potentiate Wild Type and Mutant mGlu1 Receptors Found in …” (J Med Chem, 2015)

What was measured:
[1] = molecular target: T1, Metabotropic glutamate receptor 1 (Homo sapiens, UniProt Q13255); experiment: Positive allosteric modulation of human mGlu1 receptor in HEK293 cells assessed as potentiation of glutamate-induced calcium mobiliztion by Fluo-4AM dye based fluorescence analysis; assay type: functional, cell-based
Target sequence in this assay (Q13255 whole entry): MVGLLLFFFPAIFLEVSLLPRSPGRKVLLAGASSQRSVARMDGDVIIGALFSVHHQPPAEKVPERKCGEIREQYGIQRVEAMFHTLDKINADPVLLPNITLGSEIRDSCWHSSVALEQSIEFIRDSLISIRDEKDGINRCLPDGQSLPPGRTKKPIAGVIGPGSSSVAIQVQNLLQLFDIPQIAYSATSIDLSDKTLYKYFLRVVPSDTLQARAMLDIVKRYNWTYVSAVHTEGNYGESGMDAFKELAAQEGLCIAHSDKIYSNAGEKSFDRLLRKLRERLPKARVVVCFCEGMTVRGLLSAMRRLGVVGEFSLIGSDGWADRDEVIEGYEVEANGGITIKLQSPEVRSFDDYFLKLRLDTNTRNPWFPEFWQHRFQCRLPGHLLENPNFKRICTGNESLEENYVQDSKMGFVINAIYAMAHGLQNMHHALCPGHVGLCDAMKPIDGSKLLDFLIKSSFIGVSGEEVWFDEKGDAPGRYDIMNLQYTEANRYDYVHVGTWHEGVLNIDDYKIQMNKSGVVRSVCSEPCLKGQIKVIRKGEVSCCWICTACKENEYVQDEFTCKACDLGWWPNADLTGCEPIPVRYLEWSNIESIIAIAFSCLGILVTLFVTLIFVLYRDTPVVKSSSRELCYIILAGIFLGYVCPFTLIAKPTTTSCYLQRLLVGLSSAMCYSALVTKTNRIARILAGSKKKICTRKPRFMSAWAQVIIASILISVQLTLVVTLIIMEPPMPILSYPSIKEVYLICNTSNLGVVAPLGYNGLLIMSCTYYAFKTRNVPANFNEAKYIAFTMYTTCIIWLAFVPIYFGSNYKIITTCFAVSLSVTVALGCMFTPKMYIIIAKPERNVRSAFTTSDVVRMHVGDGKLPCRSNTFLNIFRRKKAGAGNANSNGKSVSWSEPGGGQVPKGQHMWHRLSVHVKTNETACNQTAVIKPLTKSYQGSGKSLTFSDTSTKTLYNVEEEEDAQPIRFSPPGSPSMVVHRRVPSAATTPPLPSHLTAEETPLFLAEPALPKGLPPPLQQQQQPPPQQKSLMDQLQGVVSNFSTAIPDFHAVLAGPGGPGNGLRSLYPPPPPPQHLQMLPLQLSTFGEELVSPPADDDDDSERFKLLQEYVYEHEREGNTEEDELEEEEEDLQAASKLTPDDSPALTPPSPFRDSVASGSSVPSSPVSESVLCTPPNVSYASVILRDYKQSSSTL

[2] = molecular target: T1, Metabotropic glutamate receptor 1; experiment: Positive allosteric modulation of human mGlu1 receptor in HEK293 cells assessed as potentiation of glutamate-induced calcium mobiliztion by Fluo-4AM dye based fluorescence analysis relative to glutamate; assay type: functional, cell-based
Target sequence in this assay (Q13255 19-1194 limits assumed): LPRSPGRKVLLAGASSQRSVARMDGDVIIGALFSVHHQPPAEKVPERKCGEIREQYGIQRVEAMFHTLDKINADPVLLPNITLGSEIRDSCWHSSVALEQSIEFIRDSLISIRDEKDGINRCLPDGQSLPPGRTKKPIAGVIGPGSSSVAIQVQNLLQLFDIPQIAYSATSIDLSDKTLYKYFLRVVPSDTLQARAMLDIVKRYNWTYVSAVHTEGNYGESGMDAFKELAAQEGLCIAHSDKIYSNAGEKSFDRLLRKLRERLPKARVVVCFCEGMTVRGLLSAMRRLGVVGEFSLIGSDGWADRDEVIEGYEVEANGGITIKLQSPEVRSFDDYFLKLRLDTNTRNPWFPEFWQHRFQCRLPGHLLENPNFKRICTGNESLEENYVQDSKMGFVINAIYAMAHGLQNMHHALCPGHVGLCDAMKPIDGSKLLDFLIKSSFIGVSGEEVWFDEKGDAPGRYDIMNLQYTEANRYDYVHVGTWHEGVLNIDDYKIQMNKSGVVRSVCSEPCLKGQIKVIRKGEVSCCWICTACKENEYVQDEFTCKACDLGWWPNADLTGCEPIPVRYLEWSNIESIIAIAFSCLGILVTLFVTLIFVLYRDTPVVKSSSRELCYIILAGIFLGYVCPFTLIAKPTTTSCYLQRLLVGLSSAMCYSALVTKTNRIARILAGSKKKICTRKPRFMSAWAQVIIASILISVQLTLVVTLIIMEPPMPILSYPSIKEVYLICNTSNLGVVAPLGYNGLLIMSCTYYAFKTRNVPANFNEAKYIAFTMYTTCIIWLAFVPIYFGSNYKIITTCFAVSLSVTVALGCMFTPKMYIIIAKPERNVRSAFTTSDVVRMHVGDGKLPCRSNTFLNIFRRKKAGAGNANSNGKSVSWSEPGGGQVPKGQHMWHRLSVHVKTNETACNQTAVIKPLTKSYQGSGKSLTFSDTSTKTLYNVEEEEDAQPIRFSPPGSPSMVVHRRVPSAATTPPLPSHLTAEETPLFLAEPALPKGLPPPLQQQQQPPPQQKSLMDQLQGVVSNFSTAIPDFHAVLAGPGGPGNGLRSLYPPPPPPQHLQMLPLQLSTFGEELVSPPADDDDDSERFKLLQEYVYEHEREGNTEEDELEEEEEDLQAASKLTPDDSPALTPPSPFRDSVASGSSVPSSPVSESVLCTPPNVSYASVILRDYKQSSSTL

[3] = molecular target: T2, Metabotropic glutamate receptor 4 (Homo sapiens, UniProt Q14833); experiment: Positive allosteric modulation of human mGlu4 receptor assessed as potentiation of glutamate-induced calcium mobiliztion by cell based assay; assay type: functional; details: read-out: EC50
[4] = molecular target: Metabotropic glutamate receptor 1 (Rattus norvegicus, UniProt P23385); experiment: Positive allosteric modulation of rat mGlu1 receptor assessed as potentiation of glutamate-induced calcium mobiliztion by cell based assay; assay type: functional
How it was run: (§1)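 Rat mGlu1 WT calcium mobilization concentration-response curves. EC50 and % Glu Max were derived from the curves.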

[5] = molecular target: Metabotropic glutamate receptor 1 (Rattus norvegicus) (UniProt P23385); experiment: Positive allosteric modulation of rat mGlu1 receptor assessed as potentiation of glutamate-induced calcium mobiliztion by cell based assay relative to glutamate; assay type: functional; how it was run: as §1
[6] = molecular target: T1, Metabotropic glutamate receptor 1; experiment: Positive allosteric modulation of human mGlu1 receptor in HEK293 cells assessed as potentiation of glutamate-induced calcium mobiliztion at 10 uM by Fluo-4AM dye based fluorescence analysis; assay type: functional, cell-based
Target sequence in this assay (Q13255 19-1194 limits assumed): as above

[7] = molecular target: T1, Metabotropic glutamate receptor 1; experiment: Agonist activity at human mGlu1 receptor in HEK293 cells assessed as calcium mobilization at 10 uM by Fluo-4AM dye based fluorescence analysis; assay type: functional, cell-based
Target sequence in this assay (Q13255 19-1194 limits assumed): as above

[8] = molecular target: Metabotropic glutamate receptor 3 (Homo sapiens) (UniProt Q14832); experiment: Positive allosteric modulation of mGlu3 receptor (unknown origin) assessed as potentiation of glutamate-induced response by cell-based assay
How it was run: (§2)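 Selectivity counterscreen at the other mGlu subtypes using the standard fold-shift paradigm. Compound was tested at 10 μM against the glutamate concentration-response curve, and the shift of that curve was read.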

[9] = molecular target: Metabotropic glutamate receptor 5 (Homo sapiens) (UniProt P41594); experiment: Positive allosteric modulation of mGlu5 receptor (unknown origin) assessed as potentiation of glutamate-induced response by cell-based assay; how it was run: as §2
[10] = molecular target: Metabotropic glutamate receptor 7 (Homo sapiens) (UniProt Q14831); experiment: Positive allosteric modulation of mGlu7 receptor (unknown origin) assessed as potentiation of glutamate-induced response by cell-based assay; how it was run: as §2
[11] = Intrinsic clearance in human liver microsomes at 1 uM by LC-MS/MS analysis; assay type: ADME; details: read-out: CLH
Plasma [12] = experiment: Fraction unbound in human plasma; assay type: ADME, cell-free
Plasma [13] = experiment: Fraction unbound in rat plasma; assay type: ADME, cell-free
Cytochrome P450 1A2 = molecular target: T3, Cytochrome P450 1A2 (Homo sapiens, UniProt P05177); experiment: Inhibition of CYP1A2 in human liver microsomes by LC-MS/MS analysis; assay type: ADME
T3 sequence (P05177 whole entry): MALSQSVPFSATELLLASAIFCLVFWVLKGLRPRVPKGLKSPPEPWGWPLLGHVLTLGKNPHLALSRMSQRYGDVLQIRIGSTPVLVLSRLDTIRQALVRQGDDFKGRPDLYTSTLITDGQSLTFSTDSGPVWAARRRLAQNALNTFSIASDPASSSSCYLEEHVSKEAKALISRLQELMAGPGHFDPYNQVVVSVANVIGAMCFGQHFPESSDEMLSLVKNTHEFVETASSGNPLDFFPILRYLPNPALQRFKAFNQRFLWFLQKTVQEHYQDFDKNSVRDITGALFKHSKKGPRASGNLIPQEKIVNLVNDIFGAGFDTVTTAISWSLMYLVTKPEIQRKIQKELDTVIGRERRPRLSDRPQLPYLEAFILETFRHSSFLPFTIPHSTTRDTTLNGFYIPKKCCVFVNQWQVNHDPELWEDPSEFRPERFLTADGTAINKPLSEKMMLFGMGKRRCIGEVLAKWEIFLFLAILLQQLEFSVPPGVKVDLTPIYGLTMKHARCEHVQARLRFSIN

Cytochrome P450 2C9 = Cytochrome P450 2C9 (Homo sapiens, UniProt P11712); experiment: Inhibition of CYP2C9 in human liver microsomes by LC-MS/MS analysis; assay type: ADME
Cytochrome P450 2D6 = Cytochrome P450 2D6 (Homo sapiens, UniProt P10635); experiment: Inhibition of CYP2D6 in human liver microsomes by LC-MS/MS analysis; assay type: ADME
[14] = tested on: Metabotropic glutamate receptor 1 (Homo sapiens), Q13255 [Y632H]; experiment: Agonist activity at human mGlu1 Y632H mutant receptor expressed in HEK293 cells assessed as calcium mobilization at > 1 uM uM by Fluo-4AM dye based fluorescence analysis; assay type: functional, cell-based
[15] = tested on: Metabotropic glutamate receptor 1 (Homo sapiens), Q13255 [P1014S]; experiment: Agonist activity at human mGlu1 P1014S mutant receptor expressed in HEK293 cells assessed as calcium mobilization at > 1 uM uM by Fluo-4AM dye based fluorescence analysis; assay type: functional, cell-based
Hippocampus = experiment: Toxic epileptiform activity in C57BL/6 mouse CA3 region of hippocampus assessed as frequency of spike activity at 10 uM by electrophysiolgy method (reference value: 0.99 +/- 0.38 Hz); assay type: toxicity, tissue-based
How it was run: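 Mouse hippocampal slices with extracellular recording from the CA3 pyramidal cell body layer. Compound (10 μM) or DHPG (50 μM) was bath-applied, and the frequency of spontaneous spikes was compared with baseline. n = 6 per agent, paired t test.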

Mus musculus = experiment: Toxicity in C57BL/6 mouse assessed as seizure activity at 100 mg/kg, ip administered as single dose measured for 3 hrs; assay type: organism-based; details: in vivo
How it was run: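 Male C57Bl/6 mice (25−30 g) dosed ip in 10% Tween 80 at 10 mL/kg: the mGlu5 ago-PAM at 1 or 3 mg/kg, the mGlu1 PAMs at 100 mg/kg. Behaviour was monitored continuously for 3 h and scored on a modified Racine scale (0−5).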

Brain = experiment: Drug concentration in C57BL/6 mouse brain at 100 mg/kg, ip administered as single dose; assay type: ADME, organism-based; details: in vivo, read-out: Drug uptake
Homo sapiens = species: Homo sapiens; experiment: Intrinsic clearance in human hepatocytes at 1 uM by LC-MS/MS analysis; details: read-out: CLH
[16] = Plasma concentration in Sprague-Dawley rat at 0.2 mg/kg, iv after 0.25 hrs by LC-MS/MS analysis
Rattus norvegicus = experiment: Volume of distribution at steady state in Sprague-Dawley rat at 0.2 mg/kg, iv by LC-MS/MS analysis; details: in vivo
[17] = Drug concentration in Sprague-Dawley rat brain at 0.2 mg/kg, iv after 0.25 hrs by LC-MS/MS analysis; details: read-out: Drug uptake
[18] = molecular target: T2, Metabotropic glutamate receptor 4; experiment: Positive allosteric modulation of human mGlu4 receptor assessed as potentiation of glutamate-induced calcium mobiliztion by cell based assay relative to PHCCC

T2 sequence (Q14833 whole entry): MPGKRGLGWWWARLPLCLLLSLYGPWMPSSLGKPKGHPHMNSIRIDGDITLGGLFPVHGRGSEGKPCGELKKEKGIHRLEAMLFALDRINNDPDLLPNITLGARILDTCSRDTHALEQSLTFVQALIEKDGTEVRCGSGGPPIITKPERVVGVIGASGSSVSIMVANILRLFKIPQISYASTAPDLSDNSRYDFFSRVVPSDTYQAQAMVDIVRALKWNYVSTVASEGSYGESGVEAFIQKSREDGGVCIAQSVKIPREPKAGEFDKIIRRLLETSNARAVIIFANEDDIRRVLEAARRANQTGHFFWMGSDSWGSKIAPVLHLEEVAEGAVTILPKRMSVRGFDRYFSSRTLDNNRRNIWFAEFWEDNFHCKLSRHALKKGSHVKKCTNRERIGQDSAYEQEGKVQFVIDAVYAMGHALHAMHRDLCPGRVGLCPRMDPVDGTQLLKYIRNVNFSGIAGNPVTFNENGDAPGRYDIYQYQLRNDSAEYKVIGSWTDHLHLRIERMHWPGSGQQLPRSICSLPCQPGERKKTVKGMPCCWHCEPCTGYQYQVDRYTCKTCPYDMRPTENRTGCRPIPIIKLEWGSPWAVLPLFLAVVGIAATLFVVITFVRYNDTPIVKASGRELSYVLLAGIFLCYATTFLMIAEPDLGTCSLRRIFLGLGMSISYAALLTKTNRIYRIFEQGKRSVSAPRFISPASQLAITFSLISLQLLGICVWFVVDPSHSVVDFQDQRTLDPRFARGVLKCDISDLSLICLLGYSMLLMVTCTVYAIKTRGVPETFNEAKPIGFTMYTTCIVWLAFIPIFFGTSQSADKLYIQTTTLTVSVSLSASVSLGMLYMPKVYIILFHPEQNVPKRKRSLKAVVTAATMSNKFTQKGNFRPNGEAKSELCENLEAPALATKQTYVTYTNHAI
Metabotropic glutamate receptor 1 (Rattus norvegicus), sequence (P23385 19-1199 limits assumed): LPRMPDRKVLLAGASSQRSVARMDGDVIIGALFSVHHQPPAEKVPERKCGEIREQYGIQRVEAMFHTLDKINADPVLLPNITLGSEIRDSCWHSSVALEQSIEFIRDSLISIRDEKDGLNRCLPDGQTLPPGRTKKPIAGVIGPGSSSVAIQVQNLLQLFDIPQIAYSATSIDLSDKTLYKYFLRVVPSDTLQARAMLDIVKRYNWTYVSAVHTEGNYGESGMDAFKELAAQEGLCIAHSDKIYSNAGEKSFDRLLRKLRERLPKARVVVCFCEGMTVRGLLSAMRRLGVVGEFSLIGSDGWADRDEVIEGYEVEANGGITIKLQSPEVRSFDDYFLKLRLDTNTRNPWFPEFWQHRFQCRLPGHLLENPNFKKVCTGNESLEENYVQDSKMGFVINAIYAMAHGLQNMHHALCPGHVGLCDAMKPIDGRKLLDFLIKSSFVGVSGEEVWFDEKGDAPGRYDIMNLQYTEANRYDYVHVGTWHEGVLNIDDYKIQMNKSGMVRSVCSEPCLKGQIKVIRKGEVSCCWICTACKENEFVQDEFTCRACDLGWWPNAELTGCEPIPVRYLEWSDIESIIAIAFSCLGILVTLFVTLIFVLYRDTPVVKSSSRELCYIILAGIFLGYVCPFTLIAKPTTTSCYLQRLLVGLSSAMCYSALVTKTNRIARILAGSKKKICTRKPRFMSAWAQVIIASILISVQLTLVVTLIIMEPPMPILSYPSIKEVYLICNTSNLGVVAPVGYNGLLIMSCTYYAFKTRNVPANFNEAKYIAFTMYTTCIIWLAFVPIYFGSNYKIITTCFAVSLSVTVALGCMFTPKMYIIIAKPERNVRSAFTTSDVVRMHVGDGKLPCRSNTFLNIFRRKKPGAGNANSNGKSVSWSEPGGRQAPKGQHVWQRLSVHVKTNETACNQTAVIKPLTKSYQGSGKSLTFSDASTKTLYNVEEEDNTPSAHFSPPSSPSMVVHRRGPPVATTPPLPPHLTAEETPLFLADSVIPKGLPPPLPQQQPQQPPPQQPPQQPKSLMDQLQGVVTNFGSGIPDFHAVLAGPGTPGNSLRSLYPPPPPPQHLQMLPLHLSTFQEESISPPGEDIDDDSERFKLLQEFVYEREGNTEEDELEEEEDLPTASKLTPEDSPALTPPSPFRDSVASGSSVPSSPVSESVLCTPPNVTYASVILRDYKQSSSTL
Metabotropic glutamate receptor 1 (Homo sapiens), Q13255 [P1014S], sequence (Q13255 whole entry P1014S): as the sequence (Q13255 whole entry) above, with P1014S counted along it
Cytochrome P450 2D6, sequence (P10635 whole entry): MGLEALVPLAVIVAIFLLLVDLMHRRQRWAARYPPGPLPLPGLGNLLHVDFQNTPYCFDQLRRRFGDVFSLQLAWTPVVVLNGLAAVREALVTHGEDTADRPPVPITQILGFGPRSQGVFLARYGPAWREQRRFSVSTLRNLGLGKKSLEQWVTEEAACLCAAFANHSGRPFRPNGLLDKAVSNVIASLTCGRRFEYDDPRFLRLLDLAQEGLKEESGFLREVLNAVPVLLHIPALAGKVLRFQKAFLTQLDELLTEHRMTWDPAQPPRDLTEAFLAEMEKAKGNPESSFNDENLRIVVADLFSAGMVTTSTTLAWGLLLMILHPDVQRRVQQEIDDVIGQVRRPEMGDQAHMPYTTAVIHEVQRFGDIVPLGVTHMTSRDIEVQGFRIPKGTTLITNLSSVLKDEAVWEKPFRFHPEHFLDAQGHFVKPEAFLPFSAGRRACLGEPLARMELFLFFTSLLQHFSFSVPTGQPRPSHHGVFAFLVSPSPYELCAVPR

In the case of `Cc1ccoc1C(=O)Nc1ccc(N2C(=O)c3cccc(F)c3C2=O)c(Cl)c1`, the EC50 ([1]; read-out: EC50) is reported as 31.8 nM, the EC50 ([1]; read-out: pEC50 (converted)) is reported as 32.4 nM and the %max [2] is reported as 98%. It also gave an EC50 [3] of 1110 nM, an EC50 [4] of 40.7 nM and a %max [5] of 103%. For the same molecule, the fold change (FC) [6] was 11.4, the Activity [7] was 35% and the fold change (FC) [8] was < 2. The fold change (FC) [9] was 2.7, the fold change (FC) [10] was 7 and the CLint scaled at 1 µM [11] was 3.1 mL/min/kg. For the same molecule, the Fu (Plasma [12]) was 0.051, the Fu (Plasma [13]) was 0.03 and the IC50 (Cytochrome P450 1A2) was 25200 nM. For the same molecule, the IC50 (Cytochrome P450 2C9) was 6450 nM, the IC50 (Cytochrome P450 2D6) was > 30000 nM and the Activity [14] was 40%. For the same molecule, the Activity [15] was 40%, the Activity (Hippocampus) was 1.16 Hz and the Activity (Mus musculus) was “Non-toxic”. The concentration (Brain) was 9.2 µM, the CLint scaled at 1 µM (Homo sapiens) was 2.7 mL/min/kg and the concentration at 0.25 h [16] was 200 ng/mL. The Vdss (Rattus norvegicus) was 0.85 L/kg, the concentration at 0.25 h [17] was 204 ng/mL and the %max [18] was 122%.
